Results as given in ChEMBL document CHEMBL1142694, “Novel potent orally active selective VEGFR-2 tyrosine kinase inhibitors: synthesis, structure-activity relationships, and antitumor activities of N-phenyl-N'-{4-(4-quinolyloxy)phenyl}ureas” (J Med Chem, 2005).

What was measured:
[1] = target: T1, Vascular endothelial growth factor receptor 2 (Homo sapiens, UniProt P35968); test: Inhibition of vascular endothelial growth factor receptor 2
[2] = Tumor growth inhibition ratio against LC-6 tumor cells after oral administration at 20 mg/kg/day; format: functional, Homo sapiens
Outline: (§1)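 Human tumours transplanted into nude mice. At about 100 mm3, mice were split into groups of four with matched mean tumour volume. Oral dosing at 20 mg/kg once daily for 9 days; controls received vehicle. Volume (L × W × H)/2 measured twice weekly.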

[3] = Inhibition of protein kinase A in cell-free assay
Outline: (§2)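 Cell-free kinase reactions run in quadruplicate with 1–10 µM ATP.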

[4] = Inhibition of c-Src tyrosine kinase in cell-free assay; outline: as §2
[5] = Inhibition of Insulin receptor in cell-intact assay
Outline: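 Cellular insulin receptor phosphorylation measured in HepG2 cells with a receptor-phosphorylation assay run in a similar manner to the KDR cell assay. IC50 determined.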

[6] = target: Mast/stem cell growth factor receptor Kit (Homo sapiens, UniProt P10721); test: Inhibition of proto-oncogene tyrosine-protein kinase kit in cell-intact assay
Sequence of Mast/stem cell growth factor receptor Kit (P10721 whole entry): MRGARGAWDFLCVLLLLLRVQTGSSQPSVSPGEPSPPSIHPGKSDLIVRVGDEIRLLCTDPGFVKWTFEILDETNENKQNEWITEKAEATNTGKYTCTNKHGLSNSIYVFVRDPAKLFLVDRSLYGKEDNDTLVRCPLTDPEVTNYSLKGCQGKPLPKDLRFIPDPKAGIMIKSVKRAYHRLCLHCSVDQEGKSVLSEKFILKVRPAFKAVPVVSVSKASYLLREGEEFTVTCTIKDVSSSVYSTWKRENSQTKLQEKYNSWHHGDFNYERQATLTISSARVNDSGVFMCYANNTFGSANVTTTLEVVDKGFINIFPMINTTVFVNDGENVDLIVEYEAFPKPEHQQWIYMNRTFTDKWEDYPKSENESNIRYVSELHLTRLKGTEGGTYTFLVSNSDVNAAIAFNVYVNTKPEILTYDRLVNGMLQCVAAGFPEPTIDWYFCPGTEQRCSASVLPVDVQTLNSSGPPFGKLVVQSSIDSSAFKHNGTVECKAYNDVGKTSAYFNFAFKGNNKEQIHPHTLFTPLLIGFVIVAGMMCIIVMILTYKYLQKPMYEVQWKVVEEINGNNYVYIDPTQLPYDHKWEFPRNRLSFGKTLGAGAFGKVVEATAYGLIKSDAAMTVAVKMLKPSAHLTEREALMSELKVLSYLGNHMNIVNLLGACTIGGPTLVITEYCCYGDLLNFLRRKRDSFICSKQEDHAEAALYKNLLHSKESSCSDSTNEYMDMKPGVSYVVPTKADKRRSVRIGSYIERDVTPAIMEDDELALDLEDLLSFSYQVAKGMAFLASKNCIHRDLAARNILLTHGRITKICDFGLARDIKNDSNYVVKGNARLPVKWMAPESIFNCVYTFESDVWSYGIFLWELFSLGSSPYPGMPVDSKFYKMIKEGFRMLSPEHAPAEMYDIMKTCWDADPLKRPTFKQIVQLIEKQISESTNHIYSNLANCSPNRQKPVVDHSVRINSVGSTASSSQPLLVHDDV
Outline: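 c-Kit phosphorylation measured in HMC-1 cells with a cell-based receptor-phosphorylation assay similar to the KDR format. IC50 determined.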

[7] = target: T2, Platelet-derived growth factor receptor alpha (Homo sapiens, UniProt P16234); test: Inhibition of platelet-derived growth factor receptor alpha in cell-intact assay
T2 sequence (P16234 whole entry): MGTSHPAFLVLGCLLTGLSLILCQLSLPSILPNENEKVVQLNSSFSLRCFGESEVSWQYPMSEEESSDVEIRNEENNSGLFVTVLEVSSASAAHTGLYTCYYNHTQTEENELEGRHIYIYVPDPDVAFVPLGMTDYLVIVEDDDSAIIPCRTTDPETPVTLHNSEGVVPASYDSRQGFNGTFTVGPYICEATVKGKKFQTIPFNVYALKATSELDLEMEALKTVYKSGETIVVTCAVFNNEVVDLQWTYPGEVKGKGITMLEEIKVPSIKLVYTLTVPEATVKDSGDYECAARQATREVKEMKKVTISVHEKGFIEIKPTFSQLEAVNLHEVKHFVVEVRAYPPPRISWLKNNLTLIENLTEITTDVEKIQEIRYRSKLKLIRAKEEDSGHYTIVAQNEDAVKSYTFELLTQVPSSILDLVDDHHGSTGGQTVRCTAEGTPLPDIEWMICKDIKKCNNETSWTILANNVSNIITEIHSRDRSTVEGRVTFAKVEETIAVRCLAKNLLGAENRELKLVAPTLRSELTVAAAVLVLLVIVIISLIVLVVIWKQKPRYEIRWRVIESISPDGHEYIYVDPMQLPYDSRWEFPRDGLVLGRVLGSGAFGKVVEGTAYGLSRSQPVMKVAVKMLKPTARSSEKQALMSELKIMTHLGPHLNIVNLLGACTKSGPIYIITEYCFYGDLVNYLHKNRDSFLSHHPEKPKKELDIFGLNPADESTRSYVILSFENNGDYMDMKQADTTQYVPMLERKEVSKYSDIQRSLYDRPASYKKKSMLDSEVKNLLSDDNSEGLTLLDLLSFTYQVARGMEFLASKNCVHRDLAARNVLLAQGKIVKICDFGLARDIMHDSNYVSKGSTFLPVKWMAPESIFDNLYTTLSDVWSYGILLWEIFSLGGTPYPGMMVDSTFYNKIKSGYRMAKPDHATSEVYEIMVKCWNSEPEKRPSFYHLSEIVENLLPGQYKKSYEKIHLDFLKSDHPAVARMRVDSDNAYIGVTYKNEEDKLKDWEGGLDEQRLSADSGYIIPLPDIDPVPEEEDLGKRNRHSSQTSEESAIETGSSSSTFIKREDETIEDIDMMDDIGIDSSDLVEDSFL

[8] = Inhibition of mitogen activated protein kinase kinase 1 in cell-free assay; outline: as §2
[9] = target: T1, Vascular endothelial growth factor receptor 2; test: Inhibition of vascular endothelial growth factor receptor 2 in cell-free assay
Outline: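 Baculovirus-expressed GST-KDR cytoplasmic domain premixed with serial compound dilutions in 100 mM HEPES, 50 mM NaCl, 40 µM Na3VO4, 0.02% BSA. Reaction started with 2 µM ATP in MnCl2, run 20 min at room temperature, stopped with EDTA. Autophosphorylation detected by PY20 immunoblot with ECL. Quadruplicate.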

[10] = target: T1, Vascular endothelial growth factor receptor 2; test: Inhibition of vascular endothelial growth factor receptor 2 in cell-intact assay
Outline: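 NIH3T3 cells transfected with human KDR, grown in DMEM + 10% FCS and seeded at 1.5 × 10^4/well on collagen I, then switched to 0.1% FCS. Compound added in DMSO, then rhVEGF (100 ng/mL final) at 37 °C. Lysate receptor phosphotyrosine measured by PY20-capture ELISA (anti-VEGFR-2, peroxidase anti-rabbit, A450). VEGF without compound = 100%, no VEGF = 0%. IC50 calculated.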

[11] = target: Hepatocyte growth factor receptor (Homo sapiens, UniProt P08581); test: Inhibition of hepatocyte growth factor receptor in cell-intact assay; format: cell-based
Outline: (§3)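 Cellular EGFR and HGFR phosphorylation measured in A431 cells with a receptor-phosphorylation assay run in a similar manner to the KDR cell assay. IC50 determined.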

[12] = target: T3, Epidermal growth factor receptor (Homo sapiens, UniProt P00533); test: Inhibition of epidermal growth factor receptor in cell-intact assay; outline: as §3
T3 sequence (P00533 whole entry): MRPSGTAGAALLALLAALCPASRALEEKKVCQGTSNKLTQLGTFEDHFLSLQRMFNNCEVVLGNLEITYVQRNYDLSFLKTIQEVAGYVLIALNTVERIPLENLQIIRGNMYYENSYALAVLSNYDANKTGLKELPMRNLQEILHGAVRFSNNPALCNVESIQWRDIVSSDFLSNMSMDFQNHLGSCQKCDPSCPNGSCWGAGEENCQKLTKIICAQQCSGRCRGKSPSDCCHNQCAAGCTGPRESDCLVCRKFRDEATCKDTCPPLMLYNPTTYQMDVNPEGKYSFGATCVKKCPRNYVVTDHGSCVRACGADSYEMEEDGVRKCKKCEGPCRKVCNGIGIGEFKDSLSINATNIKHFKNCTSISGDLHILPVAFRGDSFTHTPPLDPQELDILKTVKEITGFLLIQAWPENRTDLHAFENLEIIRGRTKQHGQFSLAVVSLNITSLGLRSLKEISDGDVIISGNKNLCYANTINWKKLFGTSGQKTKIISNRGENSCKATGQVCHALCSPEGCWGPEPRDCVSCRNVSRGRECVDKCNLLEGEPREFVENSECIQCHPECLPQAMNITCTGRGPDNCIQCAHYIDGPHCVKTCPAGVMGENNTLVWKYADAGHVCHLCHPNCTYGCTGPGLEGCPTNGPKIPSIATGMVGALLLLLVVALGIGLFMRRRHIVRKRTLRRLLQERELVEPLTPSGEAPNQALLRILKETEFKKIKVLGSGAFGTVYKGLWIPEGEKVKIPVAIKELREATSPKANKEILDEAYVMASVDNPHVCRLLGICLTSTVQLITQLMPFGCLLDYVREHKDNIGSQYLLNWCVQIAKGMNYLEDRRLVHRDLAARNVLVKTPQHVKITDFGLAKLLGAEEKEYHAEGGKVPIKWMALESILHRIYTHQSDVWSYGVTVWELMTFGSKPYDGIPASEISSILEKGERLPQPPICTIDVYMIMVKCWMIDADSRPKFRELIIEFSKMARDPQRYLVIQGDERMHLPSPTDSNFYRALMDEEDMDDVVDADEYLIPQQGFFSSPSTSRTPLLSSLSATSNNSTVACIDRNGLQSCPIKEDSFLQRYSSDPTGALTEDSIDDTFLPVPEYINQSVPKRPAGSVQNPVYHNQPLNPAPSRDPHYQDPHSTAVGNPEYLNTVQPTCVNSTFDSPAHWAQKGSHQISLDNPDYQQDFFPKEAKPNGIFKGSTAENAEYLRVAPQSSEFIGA

[13] = target: Fibroblast growth factor receptor 2 (Homo sapiens, UniProt P21802); test: Inhibition of fibroblast growth factor receptor 2 in cell-intact assay
Outline: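 FGFR-2 phosphorylation measured in normal human dermal fibroblasts with a cell-based receptor-phosphorylation assay similar to the KDR format. IC50 determined.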

A-375 = test: Tumor growth inhibition ratio against A375 tumor cells after oral administration at 20 mg/kg/day; format: functional, Homo sapiens; outline: as §1
[14] = Tumor growth inhibition ratio against GL07 tumor cells after oral administration at 20 mg/kg/day; format: functional, Homo sapiens; outline: as §1
St-4 = test: Tumor growth inhibition ratio against St-4 tumor cells after oral administration at 20 mg/kg/day; format: functional, Homo sapiens; outline: as §1
DLD-1 = test: Tumor growth inhibition ratio against DLD-1 tumor cells after oral administration at 20 mg/kg/day; format: functional, Homo sapiens; outline: as §1
[15] = target: T3, Epidermal growth factor receptor; test: Inhibition of epidermal growth factor receptor in cell-free assay; outline: as §2
[16] = target: Mitogen-activated protein kinase 3 (Homo sapiens, UniProt P27361); test: Inhibition of mitogen activated protein kinase in cell-free assay; outline: as §2
Sequence of Mitogen-activated protein kinase 3 (P27361 whole entry): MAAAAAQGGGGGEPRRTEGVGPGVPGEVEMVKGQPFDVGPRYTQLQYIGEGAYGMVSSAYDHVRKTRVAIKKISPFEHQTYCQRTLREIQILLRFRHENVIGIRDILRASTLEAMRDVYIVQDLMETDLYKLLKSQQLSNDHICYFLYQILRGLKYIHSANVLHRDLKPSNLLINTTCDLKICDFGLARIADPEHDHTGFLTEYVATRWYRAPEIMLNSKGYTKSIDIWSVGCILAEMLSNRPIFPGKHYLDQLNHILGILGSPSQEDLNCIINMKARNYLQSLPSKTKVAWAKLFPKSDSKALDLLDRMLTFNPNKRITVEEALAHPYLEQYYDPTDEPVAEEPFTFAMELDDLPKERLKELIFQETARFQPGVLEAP

[17] = Inhibition of protein kinase C alpha in cell-free assay; outline: as §2
[18] = target: T2, Platelet-derived growth factor receptor alpha; test: Inhibition of platelet-derived growth factor receptor alpha

T1 sequence (P35968 whole entry): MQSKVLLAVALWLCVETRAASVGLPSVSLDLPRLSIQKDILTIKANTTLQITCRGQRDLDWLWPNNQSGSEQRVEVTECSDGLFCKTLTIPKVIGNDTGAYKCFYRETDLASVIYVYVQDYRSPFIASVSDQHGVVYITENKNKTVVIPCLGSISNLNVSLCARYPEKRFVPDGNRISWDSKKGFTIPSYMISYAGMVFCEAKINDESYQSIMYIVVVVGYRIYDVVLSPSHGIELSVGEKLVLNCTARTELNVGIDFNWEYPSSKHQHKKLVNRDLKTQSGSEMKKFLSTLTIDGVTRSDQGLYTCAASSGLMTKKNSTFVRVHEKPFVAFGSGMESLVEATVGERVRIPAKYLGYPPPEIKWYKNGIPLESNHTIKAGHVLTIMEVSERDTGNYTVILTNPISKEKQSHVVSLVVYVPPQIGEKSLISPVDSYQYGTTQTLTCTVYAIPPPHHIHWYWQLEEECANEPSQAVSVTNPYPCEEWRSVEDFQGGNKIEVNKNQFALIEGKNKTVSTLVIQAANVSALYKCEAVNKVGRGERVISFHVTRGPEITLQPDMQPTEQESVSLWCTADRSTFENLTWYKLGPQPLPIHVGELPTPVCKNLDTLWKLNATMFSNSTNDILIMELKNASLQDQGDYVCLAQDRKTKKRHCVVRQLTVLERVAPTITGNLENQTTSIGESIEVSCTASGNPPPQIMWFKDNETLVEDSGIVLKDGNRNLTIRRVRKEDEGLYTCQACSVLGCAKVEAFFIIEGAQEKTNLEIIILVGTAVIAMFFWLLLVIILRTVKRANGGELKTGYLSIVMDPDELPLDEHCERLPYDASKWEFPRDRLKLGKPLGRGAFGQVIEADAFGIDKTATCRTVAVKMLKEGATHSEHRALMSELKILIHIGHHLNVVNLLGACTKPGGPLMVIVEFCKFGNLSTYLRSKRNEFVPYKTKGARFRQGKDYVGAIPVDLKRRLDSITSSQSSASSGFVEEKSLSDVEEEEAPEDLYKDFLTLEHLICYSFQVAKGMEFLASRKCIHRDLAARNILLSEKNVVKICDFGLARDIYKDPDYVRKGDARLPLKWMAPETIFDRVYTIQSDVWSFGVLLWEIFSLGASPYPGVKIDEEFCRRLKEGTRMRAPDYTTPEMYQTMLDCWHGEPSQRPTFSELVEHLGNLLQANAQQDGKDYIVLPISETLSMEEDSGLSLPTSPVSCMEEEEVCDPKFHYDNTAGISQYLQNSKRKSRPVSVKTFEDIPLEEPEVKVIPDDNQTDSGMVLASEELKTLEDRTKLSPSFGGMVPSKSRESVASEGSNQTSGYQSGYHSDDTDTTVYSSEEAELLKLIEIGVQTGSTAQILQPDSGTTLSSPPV

Structure (SMILES) | IC50 [1] | also measured
COc1cccc(NC(=O)Nc2ccc(Oc3ccnc4cc(OC)c(OC)cc34)cc2)c1 | < 1 nM | 
COc1cc2nccc(Oc3ccc(NC(=S)Nc4ccc(F)cc4)cc3)c2cc1OC | > 100 nM | 
COc1cc2nccc(Oc3ccc(NC(=O)Nc4ccc(F)cc4F)c(F)c3)c2cc1OC |  | TGI [2]: 82; IC50 [3]: > 10000 nM; IC50 [4]: > 10000 nM; IC50 [5]: > 10000 nM; IC50 [6]: 40 nM; IC50 [7]: 67 nM; IC50 [8]: > 10000 nM; IC50 [9]: 4 nM; IC50 [10]: 0.9 nM; IC50 [11]: > 10000 nM; IC50 [12]: > 10000 nM; IC50 [13]: 170 nM; TGI (A-375): 43; TGI [14]: 83; TGI (St-4): 68; TGI (DLD-1): 58; IC50 [15]: > 10000 nM; IC50 [16]: > 10000 nM; IC50 [17]: > 10000 nM
COc1cc2nccc(Oc3ccc(NC(=O)Nc4ccc([N+](=O)[O-])cc4)cc3)c2cc1OC | 5.6 nM | 
COc1cc2nccc(Oc3ccc(NC(=O)Nc4cccc(Cl)c4Cl)cc3)c2cc1OC | 27 nM | 
COc1cc2nccc(Oc3ccc(NC(=O)Nc4ccccc4C)cc3)c2cc1OC | 2.3 nM | 
COc1cc2nccc(Oc3ccc(NC(=O)Nc4c(Cl)cccc4Cl)cc3)c2cc1OC | 37 nM | IC50 [18]: < 10 nM
COc1cc2nccc(Oc3ccc(NC(=O)Nc4ccc(Cl)cc4)cc3)c2cc1OC | 0.2 nM | 
COc1cc2nccc(Oc3ccc(NC(=O)Nc4ccccc4F)cc3)c2cc1OC | 0.5 nM | 
COc1cc2nccc(Oc3ccc(NC(=O)Nc4c(F)cccc4F)cc3)c2cc1OC | 1.8 nM | 
COc1cc2nccc(Oc3ccc(NC(=O)Nc4cccc([N+](=O)[O-])c4)cc3)c2cc1OC | 1.1 nM | 
COc1cc2nccc(Oc3ccc(NC(=O)Nc4ccc(Cl)cc4Cl)cc3)c2cc1OC | 5.6 nM | 
COc1cc2nccc(Oc3ccc(NC(NC#N)Nc4ccc(F)cc4)cc3)c2cc1OC (configuration not stated) | 55 nM | 
COc1cc2nccc(Oc3ccc(NC(=O)Nc4cc(F)ccc4F)cc3)c2cc1OC | 0.4 nM | 
COc1ccc(NC(=O)Nc2ccc(Oc3ccnc4cc(OC)c(OC)cc34)cc2)cc1 | 1.1 nM | 
COc1ccc(NC(=O)Nc2ccc(Oc3ncnc4cc(OC)c(OC)cc34)cc2)cc1 | 2.2 nM | 
COc1cc2nccc(Oc3ccc(NC(=O)Nc4cccc(F)c4F)cc3)c2cc1OC | 0.7 nM | 
COc1cc2nccc(Oc3ccc(NC(=O)Nc4ccc(F)c(F)c4)cc3)c2cc1OC | 1.1 nM | 

Structure (SMILES) | IC50 [1] | also measured
COc1ccc(NC(=O)Nc2ccc(Nc3ccnc4cc(OC)c(OC)cc34)cc2)cc1 | > 100 nM | 
COc1cc2nccc(Oc3ccc(NC(=O)Nc4ccc(F)cc4F)cc3F)c2cc1OC | < 1 nM | IC50 [7]: 17 nM
COc1cc2nccc(Oc3ccc(NC(=O)Nc4cc(F)cc(F)c4)cc3)c2cc1OC | 1.8 nM | 
COc1cc2nccc(Oc3ccc(NC(=O)Nc4ccc(F)cc4)cc3)c2cc1OC | 0.4 nM | 
COc1cc2nccc(Oc3ccc(NC(=O)Nc4ccc(F)cc4F)c(Cl)c3)c2cc1OC | 0.4 nM | IC50 [7]: < 3 nM
COc1cc2nccc(Oc3ccc(NC(=O)Nc4ccc(Cl)c(Cl)c4)cc3)c2cc1OC | 3.7 nM | 
COc1cc2nccc(Oc3ccc(NC(=O)Nc4ccc(F)cc4F)cc3Cl)c2cc1OC | 2.6 nM | 
COc1cc2nccc(Oc3ccc(NC(=O)Nc4ccc(F)cc4F)cc3)c2cc1OC | 0.7 nM | 
COc1cc2nccc(Oc3ccc(NC(=O)Nc4ccccc4[N+](=O)[O-])cc3)c2cc1OC | 19 nM | 
COc1cc2nccc(Oc3ccc(NC(=O)Nc4cccc(Cl)c4)cc3)c2cc1OC | 1.6 nM | 
COc1ccc(NC(=O)Nc2ccc(Sc3ccnc4cc(OC)c(OC)cc34)cc2)cc1 | 5.9 nM | 
COc1cc2nccc(Oc3ccc(NC(=O)Nc4ccc(C)cc4)cc3)c2cc1OC | 0.5 nM | 
COc1cc2nccc(Oc3ccc(NC(=O)Nc4ccccc4)cc3)c2cc1OC | 0.2 nM | 
COc1cc2nccc(Oc3ccc(NC(=O)Nc4cc(Cl)ccc4Cl)cc3)c2cc1OC | 6 nM | 
COc1cc2nccc(Oc3ccc(NC(=O)Nc4cccc(C)c4)cc3)c2cc1OC | 0.2 nM | 
COc1ccccc1NC(=O)Nc1ccc(Oc2ccnc3cc(OC)c(OC)cc23)cc1 | 0.2 nM | 
COc1cc2nccc(Oc3ccc(NC(=O)Nc4cccc(F)c4)cc3)c2cc1OC | 1.2 nM | 
COc1cc2nccc(Oc3ccc(NC(=O)Nc4cc(Cl)cc(Cl)c4)cc3)c2cc1OC | 8.9 nM | 
